Entries after “also recorded” stand apart in the source; their conditions may differ. Like-named read-outs stand apart in the source and are kept apart here.
Legend:
[1] = test system: newly diagnosed GB; conditions: radiation and carmustine with or without CQ; cited from earlier work
[2] = test system: patients with newly diagnosed glioblastoma; experiment: Phase II adverse events related to study drug; format: in vivo, human
[3] = test system: autophagic vacuoles in peripheral blood mononuclear cells; experiment: Electron microscopy scoring of autophagic vacuoles in PBMC; format: in vivo, human
Method in brief: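 PBMC were fixed in 2% glutaraldehyde and held at 4 °C. Micrographs at 10,000–12,000× covered 20–25 mononuclear cells per sample, from multiple fields. Two blinded scorers counted AV by morphological criteria, excluding mitochondria-like structures, and their counts were averaged. A mixed-effects model used time (baseline, week 3, week 9) and a random subject effect.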

[4] = Population pharmacokinetics of HCQ in whole blood; format: in vivo, human
[5] = test system: patients with newly diagnosed glioblastoma; format: in vivo, human
[6] = test system: autophagic vacuoles in peripheral blood mononuclear cells; experiment: PK-PD analysis; format: in vivo, human; conditions: at 9 wk
[7] = test system: newly diagnosed glioblastoma; conditions: phase III trial, RT plus concomitant and adjuvant TMZ; cited from earlier work
[8] = phase II, n = 76, HCQ + RT + TMZ
[9] = HCQ 800 mg/d with RT + TMZ, during chemoradiation

CCN(CC)CCCC(C)Nc1ccnc2cc(Cl)ccc12 (stereo not shown) [CQ, Chloroquine]
median overall survival [1]: trend toward increased median overall survival

CCN(CCO)CCCC(C)Nc1ccnc2cc(Cl)ccc12 (stereo not shown) [HCQ, hydroxychloroquine]
patients off treatment due to toxicity ([2]; phase I and II patients, RT + TMZ + HCQ): 3%
Abdominal pain, Grade 3 [2, 8]: 1 (1) number of patients (%)
Abdominal pain, Total (grade 3 and 4) [2, 8]: 1 (1) number of patients (%)
Alanine aminotransferase increased, Grade 3 [2, 8]: 2 (3) number of patients (%)
Alanine aminotransferase increased, Total (grade 3 and 4) [2, 8]: 2 (3) number of patients (%)
Blood bilirubin increased, Total (grade 3 and 4) [2, 8]: 1 (1) number of patients (%)
Constipation, Grade 4 [2, 8]: 1 (1) number of patients (%)
Constipation, Total (grade 3 and 4) [2, 8]: 1 (1) number of patients (%)
Eye disorders, Grade 3 [2, 8]: 1 (1) number of patients (%)
Eye disorders, Total (grade 3 and 4) [2, 8]: 1 (1) number of patients (%)
Fatigue, Grade 3 [2, 8]: 1 (1) number of patients (%)
Fatigue, Total (grade 3 and 4) [2, 8]: 1 (1) number of patients (%)
Neutrophil count decreased, Grade 3 [2, 8]: 3 (4) number of patients (%)
increase in mean autophagic vacuole count (mixed-effects model) ([3]; all patients (n = 40), P = 0.041): 0.075 per wk
treatment-associated increase in AV diameter ([3]; one patient, 800 mg HCQ cohort): 2.5 fold
treatment-associated increase in AV perimeter ([3]; one patient, 800 mg HCQ cohort): 10 fold
treatment-associated increase in percent of cytoplasm involved by AV ([3]; one patient, 800 mg HCQ cohort): 9 fold
relationship of HCQ exposure / whole blood concentration to dose ([4]; HCQ 200 to 800 mg/d): dose-proportional relationship; also recorded: dose-proportional and sustained exposure
time-dependent trend of HCQ concentrations in whole blood ([4]; groups of patients receiving the same dose): did not show a significant time-dependent trend
mean tlag (individual estimates) ([4]; individual PK parameter estimates derived from the population model, range 0.97 to 1.25): 1.06 h
mean V/F (individual estimates) ([4]; individual PK parameter estimates derived from the population model, range 26 to 5483): 483.96 L
V2/F (individual estimates) ([4]; individual PK parameter estimates derived from the population model, range 558 to 2208): 963 L
dose-limiting toxicities (DLTs) ([5]; HCQ 200 mg/d with RT + TMZ): no dose-limiting toxicities
dose-limiting toxicities (DLTs) ([5]; HCQ 400 mg/d with RT + TMZ): no dose-limiting toxicities; also recorded: no further DLTs were observed
dose-limiting toxicities (DLTs) ([5]; HCQ 600 mg/d with RT + TMZ, 3 patients): no DLTs
dose-limiting toxicity ([5]; HCQ 800 mg/d with RT + TMZ): early and severe myelosuppression; also recorded: dose-limiting myelosuppression
subjects with Grade 3 and 4 neutropenia and thrombocytopenia ([5]; HCQ 800 mg/d with RT + TMZ): 3/3
patients with grade 4 neutropenia [5, 9]: 2/3
patients with grade 4 thrombocytopenia [5, 9]: 3/3
other grade 2 toxicities common to all dose levels ([5]; HCQ 200 to 800 mg/d with RT + TMZ): nausea, fatigue, constipation, and diarrhea
maximum tolerated dose (MTD) of HCQ ([5]; oral daily, in combination with RT and concurrent and adjuvant TMZ): 600 mg/day
PK-PD correlation in PBMC [6]: not significant

Cn1nnc2c(C(N)=O)ncn2c1=O [TMZ, temozolomide]
failure rate (death) [7]: 0.6 per person-year of follow-up

— PMC4203513 (Autophagy, 2014)
